Measurements as given in ChEMBL document CHEMBL4765336, “Discovery of coumarin derivatives as potent and selective cyclin-dependent kinase 9 (CDK9) inhibitors with high antitumour activity” (Eur J Med Chem, 2020).

Key:
[1] = target: CDK9/cyclin T1 (Homo sapiens) (UniProt O60563+P50750); assay: Inhibition of CDK9/Cyclin T1 (unknown origin) assessed as enzyme activity at 1 uM preincubated for 20 mins followed by ATP addition and measured after 120 mins in presence of [33P-gamma] ATP by hotspot kinase assay relative to control; type: protein-complex assay; design: scale not given: the % may be the effect or the level left; settings: time 140.0 min
In short: (§1)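 Radiometric filter-binding kinase assay, buffer pH 7.5 with 10 mM MgCl2 and 1% DMSO. Compound tested at a single 1.0 μM, preincubated 20 min at 25 °C. Reaction started with ATP/[γ-33P]ATP at 10 μM final, run 120 min at 25 °C. Remaining % enzyme activity reported, n=2.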

CDK2/Cyclin A2 = CDK2/Cyclin A2 (Homo sapiens, UniProt P24941); assay: Inhibition of CDK2/Cyclin A (unknown origin) preincubated for 20 mins followed by ATP addition and measured after 120 mins in presence of [33P-gamma] ATP by hotspot kinase assay; type: protein-complex assay
In short: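 Radiometric filter-binding assay: kinase and substrate in 20 mM Hepes pH 7.5, 10 mM MgCl2, 1 mM EGTA, 0.02% Brij35, 0.02 mg/mL BSA, 0.1 mM Na3VO4, 2 mM DTT, 1% DMSO. Compound (top 1/10/27 μM, 3-fold serial dilutions) preincubated 20 min at 25 °C. ATP plus [γ-33P]ATP added to 10 μM final, reacted 120 min at 25 °C. IC50 from curve fit, duplicate mean.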

CDK9/cyclin T1 = CDK9/cyclin T1 (Homo sapiens, UniProt P50750); assay: Inhibition of CDK9/Cyclin T1 (unknown origin) preincubated for 20 mins followed by ATP addition and measured after 120 mins in presence of [33P-gamma] ATP by hotspot kinase assay; type: protein-complex assay
MV4-11 [2] = assay: Antiproliferative activity against human MV4-11 cells assessed as inhibition of cell growth incubated for 72 hrs by Celltiter-Glo luminescent assay; type: functional, cell-based; settings: MV4-11, 72 h
In short: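 Cells seeded in growth medium and held overnight at 37 °C; medium-only wells served as background. DMSO stocks were diluted in medium to 3× final and added; cells incubated 72 h at 37 °C, 5% CO2. Viability read by CellTiter-Glo luminescence after 60 min at room temperature. IC50 from curve fit, mean of duplicate.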

[3] = target: CDK2/Cyclin A2 (Homo sapiens) (UniProt P24941+P20248); assay: Inhibition of CDK2/Cyclin A (unknown origin) assessed as enzyme activity at 1 uM preincubated for 20 mins followed by ATP addition and measured after 120 mins in presence of [33P-gamma] ATP by hotspot kinase assay relative to control; type: protein-complex assay; design: scale not given: the % may be the effect or the level left; settings: time 140.0 min; in short: as §1
MV4-11 [4] = assay: Antitumor activity against human MV4-11 cells xenografted in Balb/c nude mouse assessed as reduction in tumor volume at 40 mg/kg, iv administered once daily for 21 days (reference value: 1.00 g); type: functional; settings: time 21 day
[5] = Metabolic stability in monkey liver microsomes assessed as half life at 1 uM incubated up to 60 mins in presence of NADPH by LC-MS/MS analysis; type: ADME, Macaca mulatta, Microsome; settings: rhesus monkey
In short: (§2)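 Liver microsomes (0.5 mg/mL) incubated at 37 °C with compound at 1.0 μM final, 3 mM MgCl2 and 1 mM NADPH in 100 mM PBS pH 7.4. Samples taken at 0, 5, 15, 30, 60 min; remaining parent measured by LC-MS/MS. k = −slope, T1/2 = 0.693/k, CLint = k/microsomal protein concentration. Midazolam served as control.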

[6] = Metabolic stability in dog liver microsomes assessed as half life at 1 uM incubated up to 60 mins in presence of NADPH by LC-MS/MS analysis; type: ADME, Canis lupus familiaris, Microsome; in short: as §2
[7] = Metabolic stability in rat liver microsomes assessed as intrinsic clearance at 1 uM incubated up to 60 mins in presence of NADPH by LC-MS/MS analysis; type: ADME, Microsome; settings: read-out: CLH; in short: as §2
[8] = Metabolic stability in human liver microsomes assessed as intrinsic clearance at 1 uM incubated up to 60 mins in presence of NADPH by LC-MS/MS analysis; type: ADME, Microsome; settings: read-out: CLH; in short: as §2
[9] = Metabolic stability in human liver microsomes assessed as half life at 1 uM incubated up to 60 mins in presence of NADPH by LC-MS/MS analysis; type: ADME, Microsome; in short: as §2
[10] = Metabolic stability in rat liver microsomes assessed as half life at 1 uM incubated up to 60 mins in presence of NADPH by LC-MS/MS analysis; type: ADME, Microsome; in short: as §2
[11] = Metabolic stability in monkey liver microsomes assessed as intrinsic clearance at 1 uM incubated up to 60 mins in presence of NADPH by LC-MS/MS analysis; type: ADME, Macaca mulatta, Microsome; settings: rhesus monkey, read-out: CLH; in short: as §2
[12] = Metabolic stability in dog liver microsomes assessed as intrinsic clearance at 1 uM incubated up to 60 mins in presence of NADPH by LC-MS/MS analysis; type: ADME, Canis lupus familiaris, Microsome; settings: read-out: CLH; in short: as §2

Chain of CDK9/cyclin T1 (O60563 whole entry): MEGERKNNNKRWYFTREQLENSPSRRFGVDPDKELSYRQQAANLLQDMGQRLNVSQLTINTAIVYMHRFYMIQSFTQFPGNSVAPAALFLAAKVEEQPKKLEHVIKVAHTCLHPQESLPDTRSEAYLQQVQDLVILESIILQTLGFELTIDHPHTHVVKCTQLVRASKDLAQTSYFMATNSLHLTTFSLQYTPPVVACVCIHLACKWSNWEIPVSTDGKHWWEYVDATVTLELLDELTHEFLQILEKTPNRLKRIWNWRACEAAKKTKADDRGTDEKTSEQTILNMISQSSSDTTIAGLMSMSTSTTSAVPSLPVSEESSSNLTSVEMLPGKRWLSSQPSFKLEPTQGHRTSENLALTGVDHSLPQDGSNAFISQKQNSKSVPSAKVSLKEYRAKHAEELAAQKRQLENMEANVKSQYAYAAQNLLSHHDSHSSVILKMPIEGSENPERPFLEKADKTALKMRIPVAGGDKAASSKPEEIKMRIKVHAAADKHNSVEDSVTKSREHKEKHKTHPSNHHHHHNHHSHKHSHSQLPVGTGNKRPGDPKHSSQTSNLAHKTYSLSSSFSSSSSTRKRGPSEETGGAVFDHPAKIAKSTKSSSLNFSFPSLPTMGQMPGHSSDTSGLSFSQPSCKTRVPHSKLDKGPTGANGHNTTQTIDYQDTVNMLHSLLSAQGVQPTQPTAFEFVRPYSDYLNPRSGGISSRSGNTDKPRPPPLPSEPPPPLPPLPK
Chain of CDK9/cyclin T1 (P50750 whole entry): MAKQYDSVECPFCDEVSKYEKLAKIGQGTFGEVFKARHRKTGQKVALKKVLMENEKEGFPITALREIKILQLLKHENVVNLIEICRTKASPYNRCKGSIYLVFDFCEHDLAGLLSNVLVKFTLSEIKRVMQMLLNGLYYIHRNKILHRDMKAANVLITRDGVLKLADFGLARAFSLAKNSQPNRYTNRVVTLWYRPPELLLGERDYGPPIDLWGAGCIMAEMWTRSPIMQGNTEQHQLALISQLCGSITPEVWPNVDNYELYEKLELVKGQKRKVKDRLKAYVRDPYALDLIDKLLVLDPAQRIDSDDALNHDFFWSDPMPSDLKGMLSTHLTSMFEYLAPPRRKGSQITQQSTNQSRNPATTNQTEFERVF

| Compound | IC50 (CDK2/Cyclin A2) [nM] | IC50 (CDK9/cyclin T1) [nM] | IC50 (MV4-11 [2]) [nM] | Activity [3] [%] | other results |
| --- | --- | --- | --- | --- | --- |
| CC(=O)c1c(N2CCOCC2)c2ccc(Nc3cc(-c4ccccc4)ncn3)cc2oc1=O | – | – | – | – | Activity [1]: 104% |
| COc1cc(F)ccc1-c1ccnc(Nc2ccc3c(N4CCOCC4)cc(=O)oc3c2)n1 | 1330 | 18.2 | 2280 | – | – |
| COc1cc(F)ccc1-c1nc(Nc2ccc3c(N4CCCNCC4)c(C(C)=O)c(=O)oc3c2)ncc1F | 496 | 1.6 | 420 | – | – |
| COc1ccccc1-c1ccnc(Nc2ccc3c(N4CCOCC4)c(C(C)=O)c(=O)oc3c2)n1 | 1280 | 3.1 | 1010 | – | – |
| COc1cc(F)ccc1-c1nc(Nc2ccc3c(N4CCN(C)CC4)c(C(C)=O)c(=O)oc3c2)ncc1F | 336 | 1.5 | 400 | – | – |
| CCC(=O)c1c(N2CCOCC2)c2ccc(Nc3nccc(-c4ccc(F)cc4OC)n3)cc2oc1=O | 1090 | 3.6 | 430 | – | – |
| COc1cc(F)ccc1-c1nc(Nc2ccc3c(N4CCOCC4)cc(=O)oc3c2)ncc1F | – | 1.6 | 3110 | 22 | – |
| CCc1ccccc1-c1ccnc(Nc2ccc3c(N4CCOCC4)c(C(C)=O)c(=O)oc3c2)n1 | – | 66.5 | 9840 | 40.5 | – |
| COc1cc(F)ccc1-c1nc(Nc2ccc3c(N4CCOCC4)c(C(C)=O)c(=O)oc3c2)ncc1Cl | 401 | 3.6 | 1010 | – | – |
| CCC(=O)c1c(N2CCOCC2)c2ccc(Nc3ncc(F)c(-c4ccc(F)cc4OC)n3)cc2oc1=O | 338 | 0.7 | 420 | – | – |
| CCN1CCN(c2c(C(C)=O)c(=O)oc3cc(Nc4nccc(-c5ccc(F)cc5OC)n4)ccc23)CC1 | – | 10.5 | 740 | 61.8 | – |
| CC(=O)c1c(N2CCOCC2)c2ccc(Nc3nccc(-c4ccccc4C(F)(F)F)n3)cc2oc1=O | – | 2490 | – | – | – |
| COc1ccc(-c2ccnc(Nc3ccc4c(N5CCOCC5)c(C(C)=O)c(=O)oc4c3)n2)c(OC)c1 | – | 54.2 | 820 | 46.3 | – |
| COc1cccc(-c2ccnc(Nc3ccc4c(N5CCOCC5)c(C(C)=O)c(=O)oc4c3)n2)c1OC | – | – | 5070 | – | Activity [1]: 51.7% |
| CC(=O)c1c(N2CCOCC2)c2ccc(Nc3nccc(-c4c(F)cccc4F)n3)cc2oc1=O | – | 267 | > 10000 | – | – |
| COc1ccccc1-c1ccnc(Nc2ccc3c(N4CCCNCC4)cc(=O)oc3c2)n1 | 2060 | 11.7 | 1680 | – | – |
| COc1ccccc1-c1cc(Nc2ccc3c(C)c(C(C)=O)c(=O)oc3c2)ncn1 | – | 37.6 | > 10000 | 64.5 | – |
| CCc1c(N2CCOCC2)c2ccc(Nc3nccc(-c4ccccc4OC)n3)cc2oc1=O | 10900 | 67.3 | 4720 | – | – |
| COc1ccc(-c2ccnc(Nc3ccc4c(N5CCOCC5)c(C(C)=O)c(=O)oc4c3)n2)cc1 | – | 81.7 | 6490 | 21.6 | – |

| Compound | IC50 (CDK2/Cyclin A2) [nM] | IC50 (CDK9/cyclin T1) [nM] | IC50 (MV4-11 [2]) [nM] | Activity [3] [%] | other results |
| --- | --- | --- | --- | --- | --- |
| CC(=O)c1c(N2CCOCC2)c2ccc(Nc3nccc(-c4ccccc4C)n3)cc2oc1=O | – | 489 | – | – | – |
| COc1ccccc1-c1ccnc(Nc2ccc3c(N4CCOCC4)cc(=O)oc3c2)n1 | – | 47.2 | 4570 | 57.9 | – |
| CC(=O)c1c(N2CCOCC2)c2ccc(Nc3cc(-c4ccccc4C(F)(F)F)ncn3)cc2oc1=O | – | – | – | – | Activity [1]: 106% |
| COc1cccc(-c2ccnc(Nc3ccc4c(N5CCOCC5)c(C(C)=O)c(=O)oc4c3)n2)c1 | – | 18.4 | 1490 | 54.1 | – |
| Nc1ccn([C@@H]2O[C@H](CO)[C@@H](O)[C@@H]2O)c(=O)n1 [CYTARABINE] | – | – | – | – | Activity (MV4-11 [4]): 0.26 g |
| CC(=O)c1c(N2CCOCC2)c2ccc(Nc3cc(-c4ccccc4C)ncn3)cc2oc1=O | – | – | – | – | Activity [1]: 92.2% |
| COc1ccccc1-c1ccnc(Nc2ccc3c(C)c(C(C)=O)c(=O)oc3c2)n1 | 451 | 6.5 | 10200 | – | – |
| COc1ccc(F)cc1-c1ccnc(Nc2ccc3c(N4CCOCC4)c(C(C)=O)c(=O)oc3c2)n1 | – | 21.8 | 1740 | 49.6 | – |
| COc1cc(F)ccc1-c1ccnc(Nc2ccc3c(N4CCCCC4)c(C(C)=O)c(=O)oc3c2)n1 | – | 6.5 | 730 | 73.1 | – |
| COc1cc(F)ccc1-c1nc(Nc2ccc3c(N4CCN(C)CC4)c(C(C)=O)c(=O)oc3c2)ncc1Cl | 642 | 1.7 | 1390 | – | – |
| COc1ccccc1-c1cc(Nc2ccc3c(N4CCOCC4)c(C(C)=O)c(=O)oc3c2)ncn1 | 3420 | 210 | > 10000 | – | – |
| CCN1CCN(c2c(C(C)=O)c(=O)oc3cc(Nc4ncc(F)c(-c5ccc(F)cc5OC)n4)ccc23)CC1 | 305 | 1.2 | 550 | – | – |
| CC(=O)c1c(N2CCOCC2)c2ccc(Nc3nccc(-c4ccccc4)n3)cc2oc1=O | – | 228 | – | – | – |
| COc1cccc(F)c1-c1ccnc(Nc2ccc3c(N4CCOCC4)c(C(C)=O)c(=O)oc3c2)n1 | – | 13.7 | 520 | 58.7 | – |
| CC(=O)c1c(N2CCOCC2)c2ccc(Nc3nccc(-c4ccccc4[N+](=O)[O-])n3)cc2oc1=O | – | 2340 | > 10000 | – | – |
| COc1ccccc1-c1ccnc(Nc2ccc3c(N4CCNCC4)cc(=O)oc3c2)n1 | 3660 | 25.3 | 1340 | – | – |
| Cc1ncc2n1-c1ccc(Cl)cc1C(c1ccccc1F)=NC2 [MIDAZOLAM] | – | – | – | – | half-life at 1 µM [5]: 6.29 min; half-life at 1 µM [6]: 2.31 min; microsomal CLint at 1 µM [7]: 908 µL/min/mg; microsomal CLint at 1 µM [8]: 287 µL/min/mg; half-life at 1 µM [9]: 12.1 min; half-life at 1 µM [10]: 3.82 min; microsomal CLint at 1 µM [11]: 551 µL/min/mg; microsomal CLint at 1 µM [12]: 1500 µL/min/mg |
| CCc1ccccc1-c1cc(Nc2ccc3c(N4CCOCC4)c(C(C)=O)c(=O)oc3c2)ncn1 | – | – | – | – | Activity [1]: 90% |
| COc1cc(F)ccc1-c1ccnc(Nc2ccc3c(N4CCN(C)CC4)c(C(C)=O)c(=O)oc3c2)n1 | – | 16.4 | 520 | 74.8 | – |
